The source made the active and inactive calls. The calls are words filed in the database; no cut-off is given here.
Assays:
[1] = Increase in secretion of basic-FGF in IL-1alpha activated RA patient-derived synovial fibroblasts at 0.6 to 3 uM preincubated for 3 hrs followed by IL-1alpha stimulation measured after 18 hrs by sandwich immunoassay; settings: human
In short: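 Primary human RA synovial fibroblasts (donor RA2159) seeded at 1000 viable cells/well, grown ~24 h at 37 °C/5% CO2, then starved overnight in basal medium and for a further ~4 h in basal medium with 0.1% BSA. Inhibitor or DMSO given 3 h before stimulation. Supernatants from two adjacent wells pooled as one replicate, biological duplicate. Luminex multiplex panels (48 analytes), diluted 1:3. Mock-supernatant background and spiked-ligand cross-reactivity controls included.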

NCI-H23 = assay: Antiproliferative activity against human NCI-H23 cells harboring KRAS G12C mutant at; type: functional, cell-based
[2] = biological target: Macrophage-stimulating protein receptor (Homo sapiens) (UniProt Q04912); assay: Inhibition of RON in human SKCO1 cells at 1 uM after 4 hrs using biotin labeled IQCAIKSLSR probe by mass-spectrometric analysis relative to control; type: cell-based
[3] = biological target: DnaJ homolog subfamily B member 6 (Homo sapiens) (UniProt O75190); assay: Binding affinity to DNAJB6 in human NCI-H23 cells at 1 uM by mass spectrometry based pull down assay; type: cell-based
[4] = biological target: T1, Dual specificity mitogen-activated protein kinase kinase 6 (Homo sapiens) (UniProt P52564); assay: Binding affinity to MAP2K6 in human NCI-H23 cells at 1 uM by mass spectrometry based pull down assay; type: cell-based
T1 sequence (whole entry): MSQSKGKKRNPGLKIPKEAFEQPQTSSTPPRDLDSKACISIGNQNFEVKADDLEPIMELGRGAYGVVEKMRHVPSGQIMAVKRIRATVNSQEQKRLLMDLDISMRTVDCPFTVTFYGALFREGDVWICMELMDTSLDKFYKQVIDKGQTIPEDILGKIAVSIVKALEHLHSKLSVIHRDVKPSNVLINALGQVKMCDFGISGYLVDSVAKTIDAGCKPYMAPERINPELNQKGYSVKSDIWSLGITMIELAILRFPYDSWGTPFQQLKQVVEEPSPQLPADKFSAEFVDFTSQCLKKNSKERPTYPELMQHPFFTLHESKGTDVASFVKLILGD

[5] = biological target: Calmodulin-2 (Homo sapiens) (UniProt P0DP24); assay: Binding affinity to CALM2 in human NCI-H23 cells at 1 uM by mass spectrometry based pull down assay; type: cell-based
[6] = biological target: Heterogeneous nuclear ribonucleoprotein U (Homo sapiens) (UniProt Q00839); assay: Binding affinity to HNRNPU in human NCI-H358 cells at 1 uM by mass spectrometry based pull down assay; type: cell-based
[7] = biological target: BLOC-2 complex member HPS6 (Homo sapiens) (UniProt Q86YV9); assay: Binding affinity to HPS6 in human NCI-H358 cells at 1 uM by mass spectrometry based pull down assay; type: cell-based
[8] = biological target: Acidic leucine-rich nuclear phosphoprotein 32 family member B (Homo sapiens) (UniProt Q92688); assay: Binding affinity to ANP32B in human NCI-H358 cells at 1 uM by mass spectrometry based pull down assay; type: cell-based
[9] = biological target: Low molecular weight phosphotyrosine protein phosphatase (Homo sapiens) (UniProt P24666); assay: Binding affinity to ACP1 in human NCI-H358 cells at 1 uM by mass spectrometry based pull down assay; type: cell-based
In short: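 NCI-H23 or NCI-H358 cells were grown and lysed. Lysates were incubated overnight at 4 °C with 1 μM biotinylated covalent probe or DMSO, then pulled down on streptavidin beads. Proteins were run on polyacrylamide gels and stained with Coomassie. Bands were excised, digested and identified by mass spectrometry.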

[10] = biological target: T2, Serine/threonine-protein kinase Nek9 (Homo sapiens) (UniProt Q8TD19); assay: Binding affinity to NEK9 in human NCI-H23 cells at 1 uM by mass spectrometry based pull down assay; type: cell-based
T2 sequence (whole entry): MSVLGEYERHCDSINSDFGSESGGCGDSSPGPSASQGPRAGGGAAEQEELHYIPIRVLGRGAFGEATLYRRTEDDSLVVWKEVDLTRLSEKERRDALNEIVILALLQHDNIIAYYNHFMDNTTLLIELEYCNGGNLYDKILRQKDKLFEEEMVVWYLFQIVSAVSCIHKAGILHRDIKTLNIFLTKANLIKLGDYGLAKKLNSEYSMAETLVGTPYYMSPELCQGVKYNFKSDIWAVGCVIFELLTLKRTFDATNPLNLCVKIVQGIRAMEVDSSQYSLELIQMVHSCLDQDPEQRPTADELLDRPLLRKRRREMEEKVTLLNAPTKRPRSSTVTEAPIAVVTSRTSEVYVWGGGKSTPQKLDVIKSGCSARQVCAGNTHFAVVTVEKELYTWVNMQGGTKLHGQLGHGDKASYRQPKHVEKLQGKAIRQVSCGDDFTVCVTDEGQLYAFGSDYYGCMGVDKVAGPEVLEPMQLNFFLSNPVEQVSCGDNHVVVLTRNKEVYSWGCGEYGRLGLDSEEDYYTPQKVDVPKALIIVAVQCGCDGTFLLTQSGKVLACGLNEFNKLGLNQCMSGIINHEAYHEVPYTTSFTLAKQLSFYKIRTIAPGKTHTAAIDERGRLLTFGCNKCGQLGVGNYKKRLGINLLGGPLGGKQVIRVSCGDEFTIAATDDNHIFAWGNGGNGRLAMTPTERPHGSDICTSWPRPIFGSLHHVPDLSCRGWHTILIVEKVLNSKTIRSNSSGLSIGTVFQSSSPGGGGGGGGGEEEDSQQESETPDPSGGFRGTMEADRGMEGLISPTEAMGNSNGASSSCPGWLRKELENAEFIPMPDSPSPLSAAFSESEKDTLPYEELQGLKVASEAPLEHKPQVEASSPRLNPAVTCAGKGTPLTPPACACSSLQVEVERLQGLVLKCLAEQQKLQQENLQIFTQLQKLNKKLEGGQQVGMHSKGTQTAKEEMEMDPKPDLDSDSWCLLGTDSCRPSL

[11] = biological target: Protein disulfide-isomerase A4 (Homo sapiens) (UniProt P13667); assay: Binding affinity to PDIA4 in human NCI-H23 cells at 1 uM by mass spectrometry based pull down assay; type: cell-based
[12] = biological target: Protein disulfide-isomerase A4 (Homo sapiens) (UniProt P13667); assay: Binding affinity to PDIA4 in human NCI-H358 cells at 1 uM by mass spectrometry based pull down assay; type: cell-based
[13] = biological target: Small ribosomal subunit protein mS29 (Homo sapiens) (UniProt P51398); assay: Binding affinity to DAP3 in human NCI-H23 cells at 1 uM by mass spectrometry based pull down assay; type: cell-based
[14] = biological target: Inosine-5'-monophosphate dehydrogenase 1 (Homo sapiens) (UniProt P20839); assay: Binding affinity to IMPDH1 in human NCI-H23 cells at 1 uM by mass spectrometry based pull down assay; type: cell-based
[15] = biological target: Heterogeneous nuclear ribonucleoprotein D0 (Homo sapiens) (UniProt Q14103); assay: Binding affinity to HNRNPD in human NCI-H358 cells at 1 uM by mass spectrometry based pull down assay; type: cell-based
[16] = biological target: Src substrate cortactin (Homo sapiens) (UniProt Q14247); assay: Binding affinity to CTTN in human NCI-H23 cells at 1 uM by mass spectrometry based pull down assay; type: cell-based
[17] = biological target: Eukaryotic translation initiation factor 2A (Homo sapiens) (UniProt Q9BY44); assay: Binding affinity to EIF2A in human NCI-H23 cells at 1 uM by mass spectrometry based pull down assay; type: cell-based

Protein disulfide-isomerase A4 (Homo sapiens), sequence (P13667 whole entry): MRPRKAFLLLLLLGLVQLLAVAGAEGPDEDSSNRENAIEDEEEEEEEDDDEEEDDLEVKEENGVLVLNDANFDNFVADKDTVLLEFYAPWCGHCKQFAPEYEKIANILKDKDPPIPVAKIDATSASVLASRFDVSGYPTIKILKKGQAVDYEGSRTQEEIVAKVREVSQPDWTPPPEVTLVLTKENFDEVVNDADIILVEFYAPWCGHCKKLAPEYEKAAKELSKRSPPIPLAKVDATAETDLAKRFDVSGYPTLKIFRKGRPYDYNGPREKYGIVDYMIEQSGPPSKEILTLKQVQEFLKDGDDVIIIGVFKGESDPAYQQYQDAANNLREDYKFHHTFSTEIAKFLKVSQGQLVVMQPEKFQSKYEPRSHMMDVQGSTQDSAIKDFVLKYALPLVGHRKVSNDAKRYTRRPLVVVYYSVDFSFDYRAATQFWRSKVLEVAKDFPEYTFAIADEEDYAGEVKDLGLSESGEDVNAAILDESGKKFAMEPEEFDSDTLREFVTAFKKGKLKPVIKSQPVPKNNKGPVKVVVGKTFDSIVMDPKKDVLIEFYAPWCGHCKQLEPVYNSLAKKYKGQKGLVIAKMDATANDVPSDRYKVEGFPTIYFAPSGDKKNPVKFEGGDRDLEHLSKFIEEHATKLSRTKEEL
Inosine-5'-monophosphate dehydrogenase 1 (Homo sapiens), sequence (P20839 2-514 limits assumed): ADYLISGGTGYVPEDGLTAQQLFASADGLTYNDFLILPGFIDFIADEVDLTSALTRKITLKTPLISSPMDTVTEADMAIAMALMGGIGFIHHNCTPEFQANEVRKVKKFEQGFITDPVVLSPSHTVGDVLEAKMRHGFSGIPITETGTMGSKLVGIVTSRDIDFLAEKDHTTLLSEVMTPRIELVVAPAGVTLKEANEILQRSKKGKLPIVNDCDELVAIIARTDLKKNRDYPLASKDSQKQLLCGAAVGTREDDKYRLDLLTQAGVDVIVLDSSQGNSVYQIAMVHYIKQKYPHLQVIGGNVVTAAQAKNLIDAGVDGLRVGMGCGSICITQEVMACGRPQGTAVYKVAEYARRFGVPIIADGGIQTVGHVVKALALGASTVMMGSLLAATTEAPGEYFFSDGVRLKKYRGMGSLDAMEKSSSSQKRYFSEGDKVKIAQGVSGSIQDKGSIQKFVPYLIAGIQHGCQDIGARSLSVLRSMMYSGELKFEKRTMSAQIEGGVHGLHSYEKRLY
DnaJ homolog subfamily B member 6 (Homo sapiens), sequence (O75190 whole entry): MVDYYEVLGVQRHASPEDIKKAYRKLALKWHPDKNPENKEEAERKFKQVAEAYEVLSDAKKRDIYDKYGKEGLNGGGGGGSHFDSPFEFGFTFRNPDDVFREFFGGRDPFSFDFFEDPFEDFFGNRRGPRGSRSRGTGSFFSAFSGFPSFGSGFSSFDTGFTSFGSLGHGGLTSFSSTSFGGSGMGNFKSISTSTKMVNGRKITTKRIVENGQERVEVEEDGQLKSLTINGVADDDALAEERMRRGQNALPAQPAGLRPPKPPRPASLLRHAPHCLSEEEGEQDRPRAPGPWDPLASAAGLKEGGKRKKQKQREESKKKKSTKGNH
Macrophage-stimulating protein receptor (Homo sapiens), sequence (Q04912 25-304 limits assumed): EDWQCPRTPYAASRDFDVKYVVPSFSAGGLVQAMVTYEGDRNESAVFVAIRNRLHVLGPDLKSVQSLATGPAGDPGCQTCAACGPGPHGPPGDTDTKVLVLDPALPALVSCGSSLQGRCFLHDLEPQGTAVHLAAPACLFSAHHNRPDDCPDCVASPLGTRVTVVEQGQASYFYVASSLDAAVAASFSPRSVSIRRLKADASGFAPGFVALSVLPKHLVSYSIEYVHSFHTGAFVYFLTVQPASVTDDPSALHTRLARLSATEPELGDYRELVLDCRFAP
Macrophage-stimulating protein receptor (Homo sapiens), sequence (Q04912 310-1400 limits assumed): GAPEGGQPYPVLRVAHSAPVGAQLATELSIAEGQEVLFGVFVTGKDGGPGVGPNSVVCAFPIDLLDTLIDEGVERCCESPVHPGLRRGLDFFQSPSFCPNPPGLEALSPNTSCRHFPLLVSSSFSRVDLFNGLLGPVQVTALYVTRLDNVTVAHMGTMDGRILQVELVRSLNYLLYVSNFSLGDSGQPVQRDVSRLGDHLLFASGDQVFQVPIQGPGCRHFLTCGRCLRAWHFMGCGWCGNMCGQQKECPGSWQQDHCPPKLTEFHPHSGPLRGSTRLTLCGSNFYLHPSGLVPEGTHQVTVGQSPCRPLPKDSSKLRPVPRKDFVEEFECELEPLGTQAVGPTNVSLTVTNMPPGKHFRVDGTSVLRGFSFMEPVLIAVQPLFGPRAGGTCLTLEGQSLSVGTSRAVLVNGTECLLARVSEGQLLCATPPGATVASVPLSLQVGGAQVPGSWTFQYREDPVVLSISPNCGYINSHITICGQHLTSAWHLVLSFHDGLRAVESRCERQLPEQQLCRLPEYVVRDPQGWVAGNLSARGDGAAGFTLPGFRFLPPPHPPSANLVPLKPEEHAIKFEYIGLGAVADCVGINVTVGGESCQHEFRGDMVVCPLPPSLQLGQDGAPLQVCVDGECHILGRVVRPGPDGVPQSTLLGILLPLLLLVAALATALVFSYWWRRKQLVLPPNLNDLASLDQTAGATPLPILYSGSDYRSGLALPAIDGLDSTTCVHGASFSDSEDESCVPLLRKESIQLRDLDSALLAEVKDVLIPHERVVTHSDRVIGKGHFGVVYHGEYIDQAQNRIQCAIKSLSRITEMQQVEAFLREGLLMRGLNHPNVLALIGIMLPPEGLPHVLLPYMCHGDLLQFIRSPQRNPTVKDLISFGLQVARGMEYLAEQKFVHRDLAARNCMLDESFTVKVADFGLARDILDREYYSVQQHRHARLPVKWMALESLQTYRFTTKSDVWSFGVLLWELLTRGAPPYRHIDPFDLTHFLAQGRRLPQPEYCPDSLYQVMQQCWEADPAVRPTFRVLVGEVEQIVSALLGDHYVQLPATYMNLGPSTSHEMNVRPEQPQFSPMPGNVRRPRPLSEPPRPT
Src substrate cortactin (Homo sapiens), sequence (Q14247 whole entry): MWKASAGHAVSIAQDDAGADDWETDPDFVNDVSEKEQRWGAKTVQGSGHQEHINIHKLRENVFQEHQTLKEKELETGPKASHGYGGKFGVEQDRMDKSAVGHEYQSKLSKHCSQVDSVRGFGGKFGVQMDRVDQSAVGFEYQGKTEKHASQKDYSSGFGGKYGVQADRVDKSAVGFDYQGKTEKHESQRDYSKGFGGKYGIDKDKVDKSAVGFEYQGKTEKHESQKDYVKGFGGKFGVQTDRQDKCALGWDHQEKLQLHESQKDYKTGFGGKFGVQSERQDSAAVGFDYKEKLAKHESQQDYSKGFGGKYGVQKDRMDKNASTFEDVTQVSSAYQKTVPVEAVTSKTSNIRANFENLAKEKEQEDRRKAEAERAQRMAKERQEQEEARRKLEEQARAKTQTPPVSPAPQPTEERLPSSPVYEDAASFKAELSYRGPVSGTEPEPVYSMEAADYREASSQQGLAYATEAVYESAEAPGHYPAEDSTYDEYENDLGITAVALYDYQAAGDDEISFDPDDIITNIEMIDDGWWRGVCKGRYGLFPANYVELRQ
Low molecular weight phosphotyrosine protein phosphatase (Homo sapiens), sequence (P24666 whole entry): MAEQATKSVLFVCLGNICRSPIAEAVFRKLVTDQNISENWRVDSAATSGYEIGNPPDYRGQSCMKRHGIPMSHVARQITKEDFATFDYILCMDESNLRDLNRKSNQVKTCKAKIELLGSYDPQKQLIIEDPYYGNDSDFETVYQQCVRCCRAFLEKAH
Acidic leucine-rich nuclear phosphoprotein 32 family member B (Homo sapiens), sequence (Q92688 whole entry): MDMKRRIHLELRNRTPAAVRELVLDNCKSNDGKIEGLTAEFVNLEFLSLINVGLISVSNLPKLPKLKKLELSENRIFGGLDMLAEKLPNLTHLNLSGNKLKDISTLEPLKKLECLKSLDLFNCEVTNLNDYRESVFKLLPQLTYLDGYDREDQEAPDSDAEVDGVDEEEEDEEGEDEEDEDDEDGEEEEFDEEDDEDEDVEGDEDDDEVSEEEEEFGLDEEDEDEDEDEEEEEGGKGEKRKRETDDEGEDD
Heterogeneous nuclear ribonucleoprotein U (Homo sapiens), sequence (Q00839 whole entry): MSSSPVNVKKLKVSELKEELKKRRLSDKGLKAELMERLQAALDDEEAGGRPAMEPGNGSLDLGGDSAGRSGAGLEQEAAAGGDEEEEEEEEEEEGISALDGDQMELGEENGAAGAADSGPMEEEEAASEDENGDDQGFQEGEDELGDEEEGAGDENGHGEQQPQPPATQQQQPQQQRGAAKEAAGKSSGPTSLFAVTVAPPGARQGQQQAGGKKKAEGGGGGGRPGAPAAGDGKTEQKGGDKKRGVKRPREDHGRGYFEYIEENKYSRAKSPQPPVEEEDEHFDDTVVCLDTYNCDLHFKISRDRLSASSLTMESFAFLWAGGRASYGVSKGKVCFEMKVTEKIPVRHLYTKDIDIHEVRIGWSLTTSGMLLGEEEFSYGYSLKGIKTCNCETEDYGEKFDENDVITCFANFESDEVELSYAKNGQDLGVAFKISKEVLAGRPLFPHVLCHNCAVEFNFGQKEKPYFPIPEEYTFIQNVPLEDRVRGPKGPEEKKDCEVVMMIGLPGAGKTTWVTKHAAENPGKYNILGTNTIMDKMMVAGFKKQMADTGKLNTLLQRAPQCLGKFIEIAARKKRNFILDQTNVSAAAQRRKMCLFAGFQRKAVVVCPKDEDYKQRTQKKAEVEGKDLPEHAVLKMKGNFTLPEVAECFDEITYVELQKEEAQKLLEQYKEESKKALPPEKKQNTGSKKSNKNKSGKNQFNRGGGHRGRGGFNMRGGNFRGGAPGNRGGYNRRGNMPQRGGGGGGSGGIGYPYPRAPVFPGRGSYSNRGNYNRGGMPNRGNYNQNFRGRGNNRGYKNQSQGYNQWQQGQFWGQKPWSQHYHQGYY
Heterogeneous nuclear ribonucleoprotein D0 (Homo sapiens), sequence (Q14103 whole entry): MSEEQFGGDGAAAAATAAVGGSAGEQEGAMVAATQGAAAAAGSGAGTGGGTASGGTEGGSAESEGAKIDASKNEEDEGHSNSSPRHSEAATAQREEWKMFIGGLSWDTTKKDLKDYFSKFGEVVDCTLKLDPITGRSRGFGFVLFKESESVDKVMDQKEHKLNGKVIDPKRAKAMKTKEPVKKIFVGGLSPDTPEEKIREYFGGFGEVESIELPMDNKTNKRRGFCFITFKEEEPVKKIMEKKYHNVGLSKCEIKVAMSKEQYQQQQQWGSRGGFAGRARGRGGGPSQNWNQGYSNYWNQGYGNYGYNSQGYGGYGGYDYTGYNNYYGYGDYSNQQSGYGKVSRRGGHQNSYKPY

COc1cc(O)c2c(c1)/C=C/C[C@H](O)[C@H](O)C(=O)/C=C\C[C@H](C)OC2=O
Activity [1]: Non-Toxic
Activity (NCI-H23): Active

C=CC(=O)Nc1ccccc1Oc1nc(Nc2cnn(CCOC)c2)ncc1Cl
inhibition [2]: -4.2%

C=CC(=O)Nc1ccccc1Nc1nc(Nc2ccc(N3CCN(CCOCCOCCOCCNC(=O)CCCC[C@@H]4SC[C@@H]5NC(=O)N[C@@H]54)CC3)cc2)ncc1Cl
Activity [3]: Active
Activity [4]: Active
Activity [5]: Active
Activity [6]: Active
Activity [7]: Active
Activity [8]: Active
Activity [9]: Active
Activity [10]: Active
Activity [11]: Active
Activity [12]: Active
Activity [13]: Active
Activity [14]: Active
Activity [15]: Active
Activity [16]: Active
Activity [17]: Active

— ChEMBL document CHEMBL4118021, “Studies of TAK1-centered polypharmacology with novel covalent TAK1 inhibitors” (Bioorg Med Chem, 2017)
